Test results reported in ChEMBL document CHEMBL4732044, “Discovery of a promising agent IQZ23 for the treatment of obesity and related metabolic disorders” (Eur J Med Chem, 2020).
Calls of active or inactive are those of the source. No cut-off for these calls is given here.

Tests used:
[1] = test system: 3T3-L1; experiment: Cytotoxicity against mouse 3T3-L1 cells assessed as change in LDH releasing level at 5 uM after 6 days by LDH releasing assay; format: cell-based; settings: 3t3-l1, 144 h, time 6 day
How it was run: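 Differentiating 3T3-L1 cells were treated at 5 µM for 6 days. Plates were centrifuged and LDH activity in the supernatant was read at 490 nm. Release was expressed as fold = (treated − blank)/(control − blank), with untreated cells as blank and vehicle-differentiated control set to 1.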

[2] = test system: 3T3-L1; experiment: Lipid lowering activity in mouse 3T3-L1 cells assessed as adipogenic cocktail-induced triglyceride levels at 1 uM after 3 to 6 days by GPO-POD assay relative to control; format: functional; settings: time 3-6 day
How it was run: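 3T3-L1 cells were differentiated (cocktail on days 0–3, insulin thereafter) with 1 µM compound present during defined windows (days 0–3, 3–6, 6–9, or 0–3/0–6/0–9). TG was measured at day 9 by GPO-POD after Triton X-100 lysis and sonication. TG was normalized to BCA protein and expressed as % of differentiated control.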

[3] = test system: 3T3-L1; experiment: Inhibition of mouse 3T3-L1 cells adipocyte differentiation assessed as reduction in adipogenic cocktail-induced fatty acid synthase protein expression at 0.3 to 1 uM after 6 days by Western blot analysis; format: functional, cell-based; settings: dose 0.3-1 µM, time 6.0 day
How it was run: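 3T3-L1 preadipocytes were differentiated with cocktail for 3 days, then insulin medium for 3 days, with compound (0.3 or 1 µM) present throughout. Cells were harvested on day 6 and proteins measured by Western blot, with densitometry normalized to actin.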

[4] = test system: 3T3-L1; experiment: Activation of AMPK pathway in adipogenic cocktail-induced mouse 3T3-L1 cells with SiRNA-induced AMPKalpha knock down assessed as decrease in PPARgamma protein expression at 1 uM after 24 hrs by Western blot analysis; format: cell-based
How it was run: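 3T3-L1 cells at 80% density transfected with 50 nM AMPKα siRNA or negative control for 24 h. Once confluent, differentiated with adipogenic cocktail with or without compound. Protein by Western blot normalized to actin. TG measured by GPO-POD kit, normalized to BCA protein, expressed as % of control.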

[5] = test system: C2C12; experiment: Activation of AMPK pathway in mouse C2C12 cells assessed as increase in glucose uptake at 0.3 to 1 uM after 6 hrs by 2-NBDG/Hoechst 33342 staining based Confocal microscopic method; format: cell-based; settings: filed as activator, dose 0.3-1 µM
How it was run: (§1)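 C2C12 myoblasts kept in DMEM with 10% FBS and 1% penicillin/streptomycin at 37 °C under 5% CO2.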

[6] = test system: 3T3-L1; experiment: Activation of AMPK pathway in mouse 3T3-L1 cells assessed as increase in TFAM mRNA expression at 0.3 to 1 uM after 24 hrs by RT-qPCR analysis; format: cell-based; settings: filed as activator, dose 0.3-1 µM
[7] = test system: 3T3-L1; experiment: Activation of AMPK pathway in mouse 3T3-L1 cells assessed as increase in ACSL mRNA expression at 0.3 to 1 uM after 24 hrs by RT-qPCR analysis; format: cell-based; settings: filed as activator, dose 0.3-1 µM
[8] = Half life in Sprague-Dawley rat at 2 mg/kg, iv up to 24 hrs by LC-MS/MS analysis; format: ADME, organism-based; settings: in vivo
How it was run: (§2)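 Male SD rats (180–220 g, n = 3) received compound in ethanol/saline (5:95), either intravenously at 2 mg/kg or intragastrically at 5 mg/kg. Plasma was sampled at 0, 0.5, 1, 2, 4, 8, 12 and 24 h. Concentrations were measured by LC-MS/MS, and PK parameters were calculated from the concentration–time data.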

[9] = AUC(0 to t) in Sprague-Dawley rat at 2 mg/kg, iv up to 24 hrs by LC-MS/MS analysis; format: ADME, organism-based; design: route intravenous, dose 2 mg/kg, time <=24; settings: in vivo
How it was run: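 Male Sprague-Dawley rats (180-220 g, n = 3) received a single intravenous dose of 2 mg/kg in ethanol/saline (5:95). Blood was sampled at 0, 30 min, 1, 2, 4, 8, 12 and 24 h after dosing and centrifuged to plasma. Plasma drug levels were measured by LC-MS/MS, and pharmacokinetic parameters were calculated from the concentration-time data.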

[10] = MRT(0 to infinity) in Sprague-Dawley rat at 2 mg/kg, iv up to 24 hrs by LC-MS/MS analysis; format: ADME, organism-based; settings: in vivo; how it was run: as §2
[11] = test system: Mus musculus; experiment: Antiobesity activity in high fat diet-induced obese C57BL/6J mouse model assessed as AST level at 20 mg/kg, ip administered for every other days for 6 weeks by auto-analyzer method (reference value: 341.6 +/- 23.8 U/L); format: functional
How it was run: (§3)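 Male C57BL/6J mice (7–8 weeks) fed HFC diet (60% fat, 1% cholesterol) for up to 14 weeks. From week 9, given 20 mg/kg i.p. every other day for 6 weeks in saline with 10% ethanol and 10% castor oil, or vehicle. Body weight and food intake recorded daily. At end, mice fasted 6 h, anesthetized, and blood collected into EDTA. Plasma chemistry run on an auto-analyzer; insulin by ultra-sensitive ELISA.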

[12] = test system: Mus musculus; experiment: Antiobesity activity in high fat diet-induced obese C57BL/6J mouse model assessed as free fatty acid level at 20 mg/kg, ip administered for every other days for 6 weeks by auto-analyzer method (reference value: 1668.5 +/- 144.6 uM); format: functional; how it was run: as §3
[13] = test system: Mus musculus; experiment: Antiobesity activity in high fat diet-induced obese C57BL/6J mouse model assessed as LDL cholesterol level at 20 mg/kg, ip administered for every other days for 6 weeks by auto-analyzer method (reference value: 0.9 +/- 0.4 mM); format: functional; how it was run: as §3
[14] = test system: Mus musculus; experiment: Antiobesity activity in high fat diet-induced obese C57BL/6J mouse model assessed as ratio of LDL cholesterol level to HDL cholesterol level at 20 mg/kg, ip administered for every other days for 6 weeks by auto-analyzer method (reference value: 0.4 +/- 0.13); format: functional
[15] = test system: 3T3-L1; experiment: Lipid lowering activity in mouse 3T3-L1 cells assessed as reduction in adipogenic cocktail-induced triglyceride levels at 5 uM incubated for 6 days by GPO-POD assay relative to control; format: functional; design: scale not given: the % may be the effect or the level left; settings: time 6 day
How it was run: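 Confluent 3T3-L1 cells were treated from day 0 in cocktail (IBMX, dexamethasone, insulin) for 3 days, then re-dosed in insulin medium for 3 more days. For dose–response, concentrations were 0–10 µM (0.01, 0.1, 0.3, 1, 3, 10). On day 6, cells were lysed in 0.2% Triton X-100 and TG was measured by GPO-POD and normalized to BCA protein as % of control. EC50 was fitted from the dose–response. N = 4.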

[16] = test system: C2C12; experiment: Activation of AMPK pathway in mouse C2C12 cells assessed as increase in glucose uptake at 1 uM after 6 hrs in presence of insulin by 2-NBDG/Hoechst 33342 staining based Confocal microscopic method; format: cell-based; settings: filed as activator; how it was run: as §1
[17] = test system: 3T3-L1; experiment: Activation of AMPK pathway in mouse 3T3-L1 cells assessed as increase in TFAM mRNA expression at 1 uM after 24 hrs by RT-qPCR analysis; format: cell-based; settings: filed as activator
[18] = test system: 3T3-L1; experiment: Activation of AMPK pathway in mouse 3T3-L1 cells assessed as increase in CPT-1beta mRNA expression at 1 uM after 24 hrs by RT-qPCR analysis; format: cell-based; settings: filed as activator
[19] = MRT(0 to infinity) in Sprague-Dawley rat at 2 mg/kg, iv up to 24 hrs by LC-MS/MS analysis; settings: in vivo
[20] = Apparent volume of distribution in Sprague-Dawley rat at 2 mg/kg, iv up to 24 hrs by LC-MS/MS analysis; settings: in vivo, read-out: Vz

Row | Compound | Activity [1] | Activity [2] | inhibition [3] | Activity [4] | Activity [5] | Activity [6] | Activity [7] | half-life [8] | AUC(0-t) at 24 h [9] | MRT inf [10] | Activity [11] | Activity [12] | Activity [13] | Ratio [14] | Activity [15] | Activity [16] | Activity [17] | Activity [18] | MRT inf [19] | Vd [20]
1 | COc1ccc2[nH]c(-c3nc(NCCCCN4CCCC4)c4ccccc4n3)c(C=O)c2c1 | Non-Toxic | 61.8% | Active | inactive | Active | Active | Active | 4.4 h | 308 ng·h/mL | 5.7 h | 163.7 U/L | 694.4 µM | 0.81 mM | 0.25 | – | – | – | – | – | –
2 | CN(C)CCCNc1nc(-c2[nH]c3ccccc3c2C=O)nc2ccccc12 | – | – | – | – | – | – | – | – | – | – | – | – | – | – | 89.3% | Active | Active | Active | 3.56 h | 33.8 L/kg
